For data set [1], the system named is Mycobacterium tuberculosis H37Rv. The data set is described as follows: Microplate alamar blue assay. The class given is cell-based. The conditions noted are these: MABA, 7 days, unit as printed mg mL^−1. (Resazurin is reduced to fluorescent resorufin, in cell work by metabolically active cells.)
In a further data set the test system is A549 cell line. The data set is described as follows: MTT-based cytotoxicity on lung cancer cell line. Further details: species or system human. The method in brief: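 A549 lung cancer cells were exposed to test compounds for 24 h, with cisplatin as the reference. Viability was measured by MTT: viable cells reduce the dye to formazan crystals, which are dissolved in solvent and read at 570 nm. IC50 is the half-maximal inhibitory concentration.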

In data set [2] the test system is mouse macrophage cell line (RAW 264.7). The conditions noted are these: RAW 264.7, 48 h, MTT.
For the next data set, the target named is InhA enzyme (Mycobacterium tuberculosis, UniProt P9WGR1). The data set is described as follows: InhA enzyme inhibition assay. It counts as biochemical, M. tuberculosis. The following applies: for inhibition at 50 µM: read-out: % inhibition InhA at 50 μM of inhibitor.

Some results are limits rather than exact numbers.

Chain of InhA enzyme (P9WGR1 whole entry, looked up): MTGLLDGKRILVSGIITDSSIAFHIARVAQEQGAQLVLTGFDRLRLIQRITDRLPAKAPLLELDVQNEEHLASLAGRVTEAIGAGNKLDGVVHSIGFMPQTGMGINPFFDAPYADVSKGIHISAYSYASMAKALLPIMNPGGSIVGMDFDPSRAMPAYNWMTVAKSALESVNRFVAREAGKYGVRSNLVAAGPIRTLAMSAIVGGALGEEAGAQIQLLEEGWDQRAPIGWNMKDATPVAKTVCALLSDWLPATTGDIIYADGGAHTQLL

In the case of “1-(4-(1H-Pyrrol-1-yl)phenyl)-6-(4-(dimethyl amino)phenyl)hexa-2,5-dien-1-one [Compound 3v]”, the MIC values in data set [1] came out at 25 mg/mL.
In the case of “1-(4-(1H-Pyrrol-1-yl)phenyl)-6-phenylhexa-2,5-dien-1-one [Compound 3r]”, the MIC values in data set [1] was greater than 25 mg/mL.
On to “4-(4-(1H-Pyrrol-1-yl)phenyl)-6-(furan-3-yl)pyrimidin-2-amine [Compound 4b]”, for which, in data set [1], the MIC values is 25 mg/mL.
On to `N.N.[Cl][Pt][Cl]` [Cisplatin, reference compound], for which the IC50 in the data set on A549 cell line (A549, MTT) was determined as 9.9 µM. That is a single-digit micromolar value.
Regarding `CC(C)c1ccc(C=CC(=O)c2ccc(-n3cccc3)cc2)cc1` [Compound 3k, 1-(4-(1H-Pyrrol-1-yl)phenyl)-3-(4-isopropylphenyl)prop-2-en-1-one], in data set [2], the “% Toxicity at 25 μg mL^−1” value is listed as 30.1%. For the same molecule, the inhibition at 50 µM on InhA enzyme came to 36%.
For `O=C(C=Cc1cccs1)c1ccc(-n2cccc2)cc1` [Compound 3l, 1-(4-(1H-Pyrrol-1-yl)phenyl)-3-(thiophen-2-yl)prop-2-en-1-one], in that order: 26.6% and 36%.
As to `COc1ccc(-c2cc(-c3ccc(-n4cccc4)cc3)nc(N)n2)c(OC)c1` [Compound 4c, 4-(4-(1H-Pyrrol-1-yl)phenyl)-6-(2,4-dimethoxyphenyl)pyrimidin-2-amine], in the data set with A549 cell line (Homo sapiens, A549), the IC50 is 55.1 µM. Further, the “% Toxicity at 25 μg mL^−1” value in data set [2] is 25.80%. Also, the inhibition at 50 µM at InhA enzyme stood at 16%.
The like results for `COc1ccc(-c2cc(-c3ccc(-n4cccc4)cc3)nc(N)n2)cc1` [Compound 4g, 4-(4-(1H-Pyrrol-1-yl)phenyl)-6-(4-methoxyphenyl)pyrimidin-2-amine] were, in that order, 49.4 µM, 19.09% and 36%.
Molecule `Nc1nc(-c2ccc(-n3cccc3)cc2)cc(-c2ccc(Cl)cc2Cl)n1` [Compound 4h, 4-(4-(1H-Pyrrol-1-yl)phenyl)-6-(2,4-dichlorophenyl)pyrimidin-2-amine] displayed an IC50 in the data set on A549 cell line (Homo sapiens, A549) of 105 µM. Also, the “% Toxicity at 25 μg mL^−1” value in data set [2] amounted to 26.80%. For the same molecule, at InhA enzyme, the inhibition at 50 µM was less than 5%.
Regarding `CC(C)c1ccc(-c2cc(-c3ccc(-n4cccc4)cc3)nc(N)n2)cc1` [Compound 4k, 4-(4-(1H-Pyrrol-1-yl)phenyl)-6-(4-isopropylphenyl)pyrimidin-2-amine], the midpoint of inhibition in the data set with A549 cell line (Homo sapiens, A549), the IC50, lay at 123 µM. In addition, the “% Toxicity at 25 μg mL^−1” value in data set [2] was 28.90%. On InhA enzyme, the inhibition at 50 µM was 10%.
Regarding `COc1cccc(-c2cc(-c3ccc(-n4cccc4)cc3)nc(N)n2)c1O` [Compound 4u, 2-(6-(4-(1H-Pyrrol-1-yl)phenyl)-2-aminopyrimidin-4-yl)-6-methoxyphenol], in data set [2], the “% Toxicity at 25 μg mL^−1” value amounted to 19.10%. For the same molecule, the “% inhibition InhA at 50 μM of inhibitor” value at InhA enzyme (50 μM inhibitor) is recorded as “no inhibition”. Further, the inhibition at 50 µM on InhA enzyme was less than 5%.

The term IC50 denotes the concentration at which inhibition is half-maximal. A high value points to lower potency. For orientation: inhibition means the drop in the measured response relative to a control, in per cent.
